Test results published in ChEMBL document CHEMBL3217692, “Synthesis and cytotoxicity evaluation of novel pyrido[3,4-d]pyrimidine derivatives as potential anticancer agents” (2012).

System: MOLT-4
Assay: Cytotoxicity against human MOLT4 cells assessed as cell growth at 10 uM after 48 hrs by sulforhodamine B assay relative to control
Type: functional
Conditions: MOLT-4, 48 h, read-out: Activity
Method in brief: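 Suspension lines were cultured in RPMI 1640 with 5% FBS and 2 mM L-glutamine, plated at 5000–40 000 cells/well and preincubated 24 h (37 °C, 5% CO2). Compound in DMSO was given at a single 10 μM dose for 48 h. Settled cells were fixed with 80% TCA (final 16%), then stained with SRB and read at 515 nm. Growth percentage was taken relative to time-zero and untreated control absorbances.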

With COc1nccc2c(-c3cccc(F)c3)nc(N)nc12 the growth at 10 µM was 77.8%.
